# According to ChEMBL document CHEMBL4396969, “Discovery of IACS-8803 and IACS-8779, potent agonists of stimulator of interferon genes (STING) with robust systemic antitumor efficacy” (Bioorg Med Chem Lett, 2019):
# Calls of active or inactive are those of the source. The rule behind the calls is not given here.
# Legend:
# Mus musculus [1] = experiment: Antitumor activity against mouse B16-OVA cells implanted in mouse assessed as tumour regression in injected flank at 10 ug administered intratumorally on day 6, 9 and 12 post implantation; format: functional, cell-based
# Summary of the method: (§1)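 Mice (n=5 per group) implanted bilaterally with 1×10^5 B16-Ova cells; 10 µg CDN injected intratumorally into one flank only on days 6, 9 and 12 post implantation. Tumor regression followed in injected and contralateral untreated flanks; cure of both tumors recorded.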
# Mus musculus [2] = experiment: Antitumor activity against mouse B16-OVA cells implanted in mouse assessed as higher number of mouse cured of tumors at 10 ug administered intratumorally on day 6, 9 and 12 post implantation; format: functional, cell-based; summary of the method: as §1
# Mus musculus [3] = experiment: Antitumor activity against mouse B16-OVA cells implanted in mouse assessed as tumour regression in contralateral flank at 10 ug administered intratumorally on day 6, 9 and 12 post implantation; format: functional, cell-based; summary of the method: as §1
# [4] = target: T1, Stimulator of interferon genes protein (Mus musculus) (UniProt Q3TBT3); experiment: Agonist activity at STING in mouse J774 cells assessed as stimulation of IRF3 pathway measured after 20 hrs by luciferase reporter gene assay; format: cell-based
# T1 sequence (whole entry): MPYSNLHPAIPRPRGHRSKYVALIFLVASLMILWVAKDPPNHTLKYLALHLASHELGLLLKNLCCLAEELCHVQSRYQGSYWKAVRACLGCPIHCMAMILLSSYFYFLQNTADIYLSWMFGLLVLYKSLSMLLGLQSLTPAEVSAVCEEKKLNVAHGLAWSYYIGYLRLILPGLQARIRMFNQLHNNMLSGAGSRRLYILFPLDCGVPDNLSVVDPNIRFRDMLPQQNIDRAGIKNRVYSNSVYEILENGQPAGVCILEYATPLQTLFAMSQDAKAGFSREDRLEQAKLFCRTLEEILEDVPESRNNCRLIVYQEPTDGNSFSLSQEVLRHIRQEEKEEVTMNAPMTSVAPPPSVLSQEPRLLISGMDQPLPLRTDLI
# Summary of the method: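 J774-Dual reporter cells (stably carrying inducible NF-kB and IRF3 reporter constructs), 5×10^4 per well, given CDN at 1 µg/mL for 20 hours; IRF3 pathway activity read by luciferase assay.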
Structure (SMILES),Activity [4],Activity (Mus musculus [1]),Activity (Mus musculus [2]),Activity (Mus musculus [3])
Nc1nc2c(ncn2[C@@H]2O[C@@H]3COP(=O)(O)O[C@H]4[C@@H](O)[C@H](n5cnc6c(N)ncnc65)O[C@@H]4COP(=O)(O)O[C@@H]2[C@@H]3O)c(=O)[nH]1,–,Active,Active,Active
Nc1ncnc2c1ncn2[C@@H]1O[C@@H]2CO[P@@](=O)(S)O[C@@H]3[C@H](O)[C@@H](CO[P@@](=O)(S)O[C@H]2[C@H]1F)O[C@H]3n1cnc2c(N)ncnc21,Active,Active,Active,Active
Nc1ncnc2c1ccn2[C@@H]1O[C@@H]2CO[P@@](=O)(S)O[C@@H]3[C@H](O)[C@@H](CO[P@@](=O)(S)O[C@H]2[C@H]1O)O[C@H]3n1cnc2c(N)ncnc21,Active,Active,Active,Active
Nc1ncnc2c1ncn2[C@@H]1O[C@@H]2CO[P@](=O)(S)O[C@@H]3[C@H](O)[C@@H](CO[P@@](=O)(S)O[C@H]2[C@H]1F)O[C@H]3n1cnc2c(N)ncnc21,Active,–,–,–
Nc1ncnc2c1ccn2[C@@H]1O[C@@H]2CO[P@](=O)(S)O[C@@H]3[C@H](O)[C@@H](CO[P@@](=O)(S)O[C@H]2[C@H]1O)O[C@H]3n1cnc2c(N)ncnc21,Active,–,–,–

# Further lines, with some results ahead:
Activity [4],Structure (SMILES),Activity (Mus musculus [1]),Activity (Mus musculus [2]),Activity (Mus musculus [3])
Active,Nc1ncnc2c1ccn2[C@@H]1O[C@@H]2CO[P@@](=O)(S)O[C@H]3[C@@H](O)[C@H](n4cnc5c(N)ncnc54)O[C@@H]3CO[P@@](=O)(S)O[C@@H]1[C@@H]2O,–,–,–
Active,Nc1ncnc2c1ccn2[C@@H]1O[C@@H]2CO[P@@](=O)(S)O[C@H]3[C@@H](O)[C@H](n4cnc5c(N)ncnc54)O[C@@H]3CO[P@](=O)(S)O[C@@H]1[C@@H]2O,–,–,–
